{"source": "ChEMBL document CHEMBL1149396", "about": "“In silico design and synthesis of piperazine-1-pyrrolidine-2,5-dione scaffold-based novel malic enzyme inhibitors” (Bioorg Med Chem Lett, 2006)", "target": "T1, NADP-dependent malic enzyme (Homo sapiens, UniProt P48163)", "T1 sequence (P48163 whole entry)": "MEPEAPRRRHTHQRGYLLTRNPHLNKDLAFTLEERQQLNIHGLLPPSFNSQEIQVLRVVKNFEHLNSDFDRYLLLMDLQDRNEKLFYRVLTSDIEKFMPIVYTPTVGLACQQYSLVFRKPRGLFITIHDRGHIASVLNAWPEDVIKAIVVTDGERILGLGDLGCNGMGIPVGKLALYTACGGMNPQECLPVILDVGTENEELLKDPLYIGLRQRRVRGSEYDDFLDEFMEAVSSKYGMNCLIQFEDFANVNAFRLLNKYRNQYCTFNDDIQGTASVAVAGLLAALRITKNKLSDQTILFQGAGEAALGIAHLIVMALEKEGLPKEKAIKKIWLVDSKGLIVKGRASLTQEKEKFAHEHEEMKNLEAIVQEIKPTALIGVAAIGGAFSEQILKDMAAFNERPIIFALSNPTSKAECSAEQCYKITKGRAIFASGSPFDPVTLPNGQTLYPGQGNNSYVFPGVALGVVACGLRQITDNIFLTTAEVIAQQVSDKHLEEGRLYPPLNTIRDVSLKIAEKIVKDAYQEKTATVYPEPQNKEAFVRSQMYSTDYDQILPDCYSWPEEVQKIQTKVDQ", "assay": "Inhibitory activity against cytosolic malic enzyme", "summary_of_the_method": "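Coupled endpoint assay. Enzyme pre-incubated with compound 45 min at room temperature in 85 mM Tris pH 7.5 containing 2 mM malic acid and 5 mM MnCl2. Reaction started with 124 µM NADP, run 30 min at room temperature, stopped with 0.5 M EDTA. NADPH formed read via MTS/PMS reduction to formazan, absorbance at 492 nm.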"}
{"smiles": "O=C1CC(N2CCN(c3cccc(O)c3)CC2)C(=O)N1Cc1ccccc1", "note": "(stereo not given)", "values": [{"measurement": "IC50", "result": 10, "unit": "µM"}]}
{"smiles": "O=C1CC(N2CCN(c3ccc(O)cc3)CC2)C(=O)N1Cc1ccccc1", "note": "(stereo not given)", "values": [{"measurement": "IC50", "result": 0.45, "unit": "µM"}]}
{"smiles": "COc1ccc(N2CCN(C3CC(=O)N(c4ccccc4)C3=O)CC2)cc1", "note": "(stereo not given)", "values": [{"measurement": "IC50", "result": "> 20", "unit": "µM"}]}
{"smiles": "COc1ccc(N2CCN(C3CC(=O)N(Cc4ccccc4)C3=O)CC2)cc1", "note": "(stereo not given)", "values": [{"measurement": "IC50", "result": "> 20", "unit": "µM"}]}
{"smiles": "Cc1ccc(N2C(=O)CC(N3CCN(c4ccc(O)cc4)CC3)C2=O)cc1Cl", "note": "(stereo not given)", "values": [{"measurement": "IC50", "result": 0.56, "unit": "µM"}]}
{"smiles": "O=C1CC(N2CCN(c3cccc(C(F)(F)F)c3)CC2)C(=O)N1c1ccccc1", "note": "(stereo not given)", "values": [{"measurement": "IC50", "result": 3.15, "unit": "µM"}]}
{"smiles": "O=C1CC(N2CCN(c3ccccc3O)CC2)C(=O)N1Cc1ccccc1", "note": "(stereo not given)", "values": [{"measurement": "IC50", "result": "> 20", "unit": "µM"}]}
{"smiles": "O=C1CC(N2CCN(c3ccc(F)cc3)CC2)C(=O)N1c1ccccc1", "note": "(stereo not given)", "values": [{"measurement": "IC50", "result": 10, "unit": "µM"}]}
{"smiles": "COc1ccc(N2CCN(C3CC(=O)N(c4cccc(Cl)c4Cl)C3=O)CC2)cc1", "note": "(stereo not given)", "values": [{"measurement": "IC50", "result": "> 20", "unit": "µM"}]}
{"smiles": "O=C1CC(N2CCN(c3ccc(O)cc3)CC2)C(=O)N1c1ccccc1", "note": "(stereo not given)", "values": [{"measurement": "IC50", "result": 0.15, "unit": "µM"}]}
